Data taken from ChEMBL document CHEMBL1955737, “Diarylpyrimidine-dihydrobenzyloxopyrimidine hybrids: new, wide-spectrum anti-HIV-1 agents active at (sub)-nanomolar level” (J Med Chem, 2011).

Key:
[1] = test system: Human immunodeficiency virus 1; assay: Ratio of ID50 for HIV 1 reverse transcriptase Y188L mutant to ID50 for wild type HIV 1 NL4-3 reverse transcriptase
In short: (§1)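 Recombinant HIV-1 RT (wild type or K103N, L100I, Y181I or Y188L), purified to >95%, at 2-4 nM. RNA-dependent DNA polymerase assay with 0.5 μg poly(rA)/oligo(dT) 10:1 (0.3 μM 3'-OH ends) and 10 μM [3H]dTTP in 8% final DMSO. Initial velocities were taken from aliquots sampled every 2 min. […] The ratio is mutant ID50 over wild-type ID50. Means of at least three experiments.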

[2] = Cytotoxicity against human MT4 cells assessed as cell viability by MTT assay; format: cell-based
[3] = test system: Human immunodeficiency virus 1; assay: Antiviral activity against wild type HIV 1 NL4-3 infected in human MT4 cells assessed as inhibition of virus-induced cytopathic effect after 5 days by MTT assay; format: functional, organism-based; details: Human immunodeficiency virus 1, NL4-3, MT4, 120 h
[4] = test system: Human immunodeficiency virus type 1 reverse transcriptase (Human immunodeficiency virus 1), Q72547 [L100I]
[5] = Selectivity index, ratio of CC50 for human MT4 cells to EC50 for HIV 1 NL4-3; format: toxicity, cell-based; details: read-out: Ratio CC50/EC50
In short: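 CC50 from mock-infected MT-4 cells and EC50 against HIV-1 NL4-3 in infected MT-4 cells, both by day-5 MTT viability read-out; index computed as CC50/EC50(NL4-3); means of at least two experiments.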

[6] = molecular target: Human immunodeficiency virus type 1 reverse transcriptase (Human immunodeficiency virus 1) (UniProt Q72547)
[7] = test system: Human immunodeficiency virus 1; assay: Antiviral activity against HIV 1 harboring reverse transcriptase Y181C mutant infected in human MT4 cells assessed as inhibition of virus-induced cytopathic effect after 5 days by MTT assay; format: functional, organism-based; details: Human immunodeficiency virus 1, MT4, 120 h
In short: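 MT-4 cells (NIH AIDS Reagent Program) infected with the mutant HIV-1 strain in the presence of a range of drug concentrations. Mutant strains were from the MRC Centralised Facility for AIDS Reagents; IRLL98 carries K101Q, Y181C and G190A. Viable cells were counted by MTT colorimetry at day 5 post-infection. […] Values are means of at least two experiments.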

[8] = test system: Human immunodeficiency virus type 1 reverse transcriptase (Human immunodeficiency virus 1), Q72547 [K103N]
[9] = test system: Human immunodeficiency virus 1; assay: Ratio of ID50 for HIV 1 reverse transcriptase L100I mutant to ID50 for wild type HIV 1 NL4-3 reverse transcriptase; in short: as §1
[10] = test system: Human immunodeficiency virus 1; assay: Ratio of ID50 for HIV 1 reverse transcriptase Y181I mutant to ID50 for wild type HIV 1 NL4-3 reverse transcriptase; in short: as §1
[11] = test system: Human immunodeficiency virus type 1 reverse transcriptase (Human immunodeficiency virus 1), Q72547 [Y181I]
[12] = test system: Human immunodeficiency virus 1; assay: Antiviral activity against HIV 1 harboring reverse transcriptase K103N mutant infected in human MT4 cells assessed as inhibition of virus-induced cytopathic effect after 5 days by MTT assay; format: functional, organism-based; details: Human immunodeficiency virus 1, MT4, 120 h
[13] = test system: Human immunodeficiency virus 1; assay: Ratio of ID50 for HIV 1 reverse transcriptase K103N mutant to ID50 for wild type HIV 1 NL4-3 reverse transcriptase; in short: as §1
[14] = test system: Human immunodeficiency virus 1; assay: Resistance ratio of EC50 for HIV 1 harboring reverse transcriptase K103N mutant infected in human MT4 cells to EC50 for wild type HIV 1 NL4-3 infected in human MT4 cells; format: functional
In short: (§2)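 Fold change is the EC50 against the mutant strain (K103N, Y181C, Y188L or IRLL98) divided by the EC50 against wild-type NL4-3. Both EC50s come from MT-4 cells infected in the presence of a range of drug concentrations, with MTT viability read at day 5. Values are means of at least two experiments.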

[15] = test system: Human immunodeficiency virus 1; assay: Antiviral activity against HIV 1 harboring reverse transcriptase Y188L mutant infected in human MT4 cells assessed as inhibition of virus-induced cytopathic effect after 5 days by MTT assay; format: functional, organism-based; details: Human immunodeficiency virus 1, MT4, 120 h
[16] = test system: Human immunodeficiency virus 1; assay: Resistance ratio of EC50 for HIV 1 harboring reverse transcriptase Y181C mutant infected in human MT4 cells to EC50 for wild type HIV 1 NL4-3 infected in human MT4 cells; format: functional; in short: as §2
[17] = test system: Human immunodeficiency virus 1; assay: Resistance ratio of EC50 for HIV 1 harboring reverse transcriptase Y188L mutant infected in human MT4 cells to EC50 for wild type HIV 1 NL4-3 infected in human MT4 cells; format: functional; in short: as §2

SMILES | Ratio [1] | CC50 [2] | EC50 [3] | ID50 [4] | selectivity ratio [5] | ID50 [6] | EC50 [7] | ID50 [8] | Ratio [9] | Ratio [10] | ID50 [11] | EC50 [12] | Ratio [13] | Ratio EC50 [14] | EC50 [15] | Ratio EC50 [16] | Ratio EC50 [17]
N#Cc1ccc(Nc2nc(Cc3c(F)cccc3F)cc(=O)[nH]2)cc1 | 1550 | > 2500 nM | 344 nM | 1600 nM | > 7.3 | 0.8 nM | 344 nM | 2600 nM | 2000 | 70000 | 56000 nM | 290 nM | 3250 | 0.8 | > 2500 nM | 1 | –
Cc1cnc(Nc2ccc(C#N)cc2)nc1C(C)c1c(F)cccc1F (stereo unspecified) | 43 | 71400 nM | 0.6 nM | 128 nM | 119000 | 6.9 nM | 42.5 nM | 154 nM | 19 | 725 | 5000 nM | 51.9 nM | 22 | 86 | 31.4 nM | 71 | 52
Cc1cnc(Nc2ccc(C#N)cc2)nc1Cc1c(F)cccc1F | – | > 74300 nM | 3.3 nM | 2960 nM | > 22500 | 9 nM | 358 nM | 262 nM | 329 | – | > 80000 nM | 88.3 nM | 29 | 27 | 1020 nM | 108 | 308
N#Cc1ccc(Nc2nccc(Cc3c(F)cccc3F)n2)cc1 | 306 | > 77600 nM | 0.5 nM | 671 nM | > 155000 | 6 nM | 60.2 nM | 500 nM | 112 | 1250 | 7470 nM | 68.2 nM | 83 | 136 | 225 nM | 120 | 450
CC(c1ccnc(Nc2ccc(C#N)cc2)n1)c1c(F)cccc1F (stereo unspecified) | 85 | 37500 nM | 0.5 nM | 664 nM | 75000 | 9 nM | 44.3 nM | 248 nM | 74 | 656 | 5910 nM | 27.3 nM | 28 | 55 | 100 nM | 89 | 200
Cc1c(Cl)nc(Nc2ccc(C#N)cc2)nc1Cc1c(F)cccc1F | 371 | > 2700 nM | 21.6 nM | – | > 125 | 17 nM | 2540 nM | 445 nM | – | – | > 40000 nM | 739 nM | 26 | 23 | > 2700 nM | 80 | –
Cc1c(C(C)c2c(F)cccc2F)nc(Nc2ccc(C#N)cc2)[nH]c1=O (stereo unspecified) | 172 | 1060 nM | 2.9 nM | 1000 nM | 367 | 0.4 nM | 45.6 nM | 125 nM | 2500 | 3500 | 1400 nM | 61.1 nM | 312 | 21 | 230 nM | 16 | 79
CC(c1cc(Cl)nc(Nc2ccc(C#N)cc2)n1)c1c(F)cccc1F (stereo unspecified) | 237 | > 2700 nM | 1.5 nM | – | > 1800 | 12 nM | 154 nM | 286 nM | – | 2380 | 28600 nM | 51.2 nM | 24 | 34 | 836 nM | 102 | 557
CC(c1cc(=O)[nH]c(Nc2ccc(C#N)cc2)n1)c1c(F)cccc1F (stereo unspecified) | 149 | > 2840 nM | 9.1 nM | – | > 312 | 28 nM | 88 nM | 347 nM | – | 438 | 12300 nM | 56.8 nM | 12 | 6 | 653 nM | 10 | 72
Cc1c(Cc2c(F)cccc2F)nc(Nc2ccc(C#N)cc2)[nH]c1=O | – | > 2840 nM | 244 nM | – | > 11.6 | 200 nM | > 2840 nM | 21400 nM | – | – | > 80000 nM | 1390 nM | 107 | 6 | > 2840 nM | – | –
N#Cc1ccc(Nc2nc(Cl)cc(Cc3c(F)cccc3F)n2)cc1 | – | > 2800 nM | 13.4 nM | – | > 209 | 59 nM | 561 nM | 4360 nM | – | – | > 80000 nM | 171 nM | 74 | 13 | 1400 nM | 42 | 105
